Results as given in ChEMBL document CHEMBL1123412, “Thiopurine methyltransferase: structure-activity relationships for benzoic acid inhibitors and thiophenol substrates” (J Med Chem, 1986).

Assays:
Format in all cases: tissue-based
[1] = substrate: COc1cccc(S)c1; assay: (§1) Apparent binding constant for purified human kidney TPMT
Outline: (§2)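 Enzyme purified >300-fold from human kidney (100000g supernatant, ammonium sulfate, DEAE-A25, Sephadex G-100). The thiophenol replaced 6-MP as methyl acceptor, with 25 μM [14C-methyl]AdoMet at pH 6.7 and 37 °C for 30 min. Stopped with borate pH 10, extracted, scintillation counted. Five or more concentrations near Km in triplicate, at least twice. Apparent Km by Wilkinson method, averaged.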

[2] = substrate: Sc1ccc(Br)cc1; assay: as §1; outline: as §2
[3] = substrate: Fc1ccc(S)cc1; assay: as §1; outline: as §2
[4] = substrate: CC(=O)Nc1ccc(S)cc1; assay: as §1; outline: as §2
[5] = substrate: Sc1ccccc1Br; assay: as §1; outline: as §2
[6] = substrate: COc1ccccc1S; assay: as §1; outline: as §2
[7] = substrate: O=[N+]([O-])c1ccc(S)cc1; assay: as §1; outline: as §2
[8] = substrate: Sc1ccccc1; assay: as §1; outline: as §2
[9] = substrate: Sc1ccc(Cl)cc1; assay: as §1; outline: as §2
[10] = substrate: Sc1cccc(Cl)c1; assay: as §1; outline: as §2
[11] = substrate: O=C(O)c1ccccc1S; assay: as §1; outline: as §2
[12] = substrate: COc1ccc(S)cc1; assay: as §1; outline: as §2
[13] = substrate: Nc1ccccc1S; assay: as §1; outline: as §2
[14] = substrate: Cc1ccc(S)cc1; assay: as §1; outline: as §2

B1: Thiopurine S-methyltransferase (Homo sapiens), P51580 (protein)
chain: MDGTRTSLDIEEYSDTEVQKNQVLTLEEWQDKWVNGKTAFHQEQGHQLLKKHLDTFLKGKSGLRVFFPLCGKAVEMKWFADRGHSVVGVEISELGIQEFFTEQNLSYSEEPITEIPGTKVFKSSSGNISLYCCSIFDLPRTNIGKFDMIWDRGALVAINPGDRKCYADTMFSLLGKKFQYLLCVLSYDPTKHPGPPFYVPHAEIERLFGKICNIRCLEKVDAFEERHKSWGIDCLFEKLYLLTEK
Km [1]: 2.1 µM | Km [2]: 4.8 µM | Km [3]: 5.6 µM | Km [4]: 2.1 µM | Km [5]: 0.8 µM | Km [6]: 2.6 µM | Km [7]: 6.5 µM | Km [8]: 3.9 µM | Km [9]: 3.6 µM | Km [10]: 2.4 µM | Km [11]: 7.8 µM | Km [12]: 3.2 µM | Km [13]: 2.5 µM | Km [14]: 5.9 µM
